Assay results: ChEMBL document CHEMBL4400507, “Discovery of Novel Transient Receptor Potential Vanilloid 4 (TRPV4) Agonists as Regulators of Chondrogenic Differentiation: Identification of Quinazolin-4(3 H)-ones and in Vivo Studies on a Surgically Induced Rat Model of Osteoarthritis” (J Med Chem, 2019)
Values after ≈ are worked out from the molar mass of the structure shown. Active and inactive are the calls of the source. The rule behind the calls is not given here.

Columns and labels:
[1] = target: T1, Transient receptor potential cation channel subfamily V member 4 (Homo sapiens, UniProt Q9HBA0); test: Agonist activity at recombinant human TRPV4 expressed in […] cells at 10 uM by SOX9 luciferase reporter gene assay; type: cell-based
T1 sequence (Q9HBA0 whole entry): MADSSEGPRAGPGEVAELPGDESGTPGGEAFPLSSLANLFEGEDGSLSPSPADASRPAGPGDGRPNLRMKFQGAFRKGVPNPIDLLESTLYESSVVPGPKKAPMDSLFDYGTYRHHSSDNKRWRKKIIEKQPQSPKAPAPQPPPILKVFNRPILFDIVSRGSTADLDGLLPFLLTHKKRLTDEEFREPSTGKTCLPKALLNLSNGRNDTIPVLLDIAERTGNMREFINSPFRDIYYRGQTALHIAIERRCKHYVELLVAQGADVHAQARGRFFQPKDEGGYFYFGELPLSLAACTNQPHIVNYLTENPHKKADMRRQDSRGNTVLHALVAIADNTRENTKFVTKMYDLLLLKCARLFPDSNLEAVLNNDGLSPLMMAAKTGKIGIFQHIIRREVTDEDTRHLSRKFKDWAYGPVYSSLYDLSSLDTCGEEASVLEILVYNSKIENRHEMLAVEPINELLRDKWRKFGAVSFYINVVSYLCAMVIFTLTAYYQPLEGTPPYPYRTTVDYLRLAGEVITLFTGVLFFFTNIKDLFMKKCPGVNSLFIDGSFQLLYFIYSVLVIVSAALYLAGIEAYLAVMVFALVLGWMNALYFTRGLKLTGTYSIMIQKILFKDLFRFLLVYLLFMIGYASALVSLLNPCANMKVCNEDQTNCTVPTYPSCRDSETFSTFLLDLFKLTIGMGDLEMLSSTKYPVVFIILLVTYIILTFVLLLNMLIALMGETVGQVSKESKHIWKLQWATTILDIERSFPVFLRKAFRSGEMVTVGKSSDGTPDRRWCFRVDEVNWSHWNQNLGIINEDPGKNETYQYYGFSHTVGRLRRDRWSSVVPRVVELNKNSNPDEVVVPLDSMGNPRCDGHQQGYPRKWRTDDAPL
Procedure, shortened: (§1)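 ATDC5 cells stably carrying a SOX9 reporter gene construct and human TRPV4 (pcDNA3.1) were seeded at 2.0 × 10^4 cells/well and treated with compound. Luciferase luminescence was measured the next day.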

[2] = target: T1, Transient receptor potential cation channel subfamily V member 4; test: Agonist activity at recombinant human TRPV4 expressed in HEK293 cells assessed as increase in intracellular calcium level after 30 mins by Fura-2 AM/Pluronic F-127 probe based fluorescence assay; type: cell-based
Procedure, shortened: (§2)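 HEK293 cells transiently expressing human TRPV4 were loaded with 5 µM Fura-2 AM plus 0.2% Pluronic F-127 for 30 min at 37 °C in HEPES buffer (pH 7.4, 1.8 mM CaCl2, 0.1% BSA). They were then washed and resuspended. Intracellular Ca2+ was read by Fura-2 ratio imaging (excitation 340/380 nm, emission 510 nm).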

[3] = target: T1, Transient receptor potential cation channel subfamily V member 4; test: Agonist activity at recombinant human TRPV4 expressed in […] cells by SOX9 luciferase reporter gene assay; type: cell-based; procedure, shortened: as §1
[4] = Solubility of the compound in saline; type: physicochemical
[5] = target: Transient receptor potential cation channel subfamily V member 1 (Homo sapiens) (UniProt Q8NER1); test: Agonist activity at human TRPV1 assessed as increase in intracellular calcium level at 10 uM relative to control; type: cell-based
Chain of Transient receptor potential cation channel subfamily V member 1 (Homo sapiens) (Q8NER1 whole entry): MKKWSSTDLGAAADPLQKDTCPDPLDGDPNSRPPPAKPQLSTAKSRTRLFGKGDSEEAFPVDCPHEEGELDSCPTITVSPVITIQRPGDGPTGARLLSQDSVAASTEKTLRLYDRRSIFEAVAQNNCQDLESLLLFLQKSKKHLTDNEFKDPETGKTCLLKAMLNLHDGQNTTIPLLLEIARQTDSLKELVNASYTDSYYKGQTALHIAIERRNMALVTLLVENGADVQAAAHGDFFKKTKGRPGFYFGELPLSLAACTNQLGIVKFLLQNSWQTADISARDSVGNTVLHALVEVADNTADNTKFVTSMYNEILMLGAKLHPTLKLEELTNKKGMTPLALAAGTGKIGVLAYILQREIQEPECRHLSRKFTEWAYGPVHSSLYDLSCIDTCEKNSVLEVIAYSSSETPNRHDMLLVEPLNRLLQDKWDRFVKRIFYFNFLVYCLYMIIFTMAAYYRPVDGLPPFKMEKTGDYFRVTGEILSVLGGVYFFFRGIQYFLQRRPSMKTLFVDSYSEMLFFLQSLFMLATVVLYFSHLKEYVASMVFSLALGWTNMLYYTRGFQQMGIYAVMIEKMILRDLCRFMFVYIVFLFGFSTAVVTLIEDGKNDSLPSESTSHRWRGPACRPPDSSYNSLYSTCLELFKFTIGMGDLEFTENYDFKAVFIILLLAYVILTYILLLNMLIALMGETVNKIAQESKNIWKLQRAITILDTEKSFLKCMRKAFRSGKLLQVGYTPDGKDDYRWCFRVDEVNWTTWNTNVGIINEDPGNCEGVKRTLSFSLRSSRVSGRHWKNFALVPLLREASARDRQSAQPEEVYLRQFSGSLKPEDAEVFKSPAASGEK

Homo sapiens [6] = species: Homo sapiens; test: Induction of chondrogenesis in normal human articular chondrocytes at 500 nM preincubated for 30 mins followed by medium replacement and measured after 3 days by Alcian blue-staining based assay; type: functional, cell-based
Procedure, shortened: (§3)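 Normal human articular chondrocytes were stimulated with agonist for 30 min, then the medium was replaced. After 3 days' culture, cells were fixed in 95% methanol and stained overnight with 0.1% Alcian blue 8GS in 0.1 N HCl. Dye was extracted with 6 M guanidine-HCl for 2 h at room temperature and read at OD 600 nm.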

Homo sapiens [7] = species: Homo sapiens; test: Induction of chondrogenesis in normal human articular chondrocytes at <500 nM preincubated for 30 mins followed by medium replacement and measured after 3 days by Alcian blue-staining based assay; type: functional, cell-based; procedure, shortened: as §3
Homo sapiens [8] = species: Homo sapiens; test: Induction of chondrogenesis in normal human articular chondrocytes at 62.5 to 1000 nM preincubated for 30 mins followed by medium replacement and measured after 3 days by Alcian blue-staining based assay; type: functional, cell-based
Procedure, shortened: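 Normal human articular chondrocytes were exposed to agonist for 30 min, then the medium was replaced and the cells cultured 3 days. They were fixed in 95% methanol and stained overnight with 0.1% Alcian blue in 0.1 N HCl. Dye was extracted with 6 M guanidine-HCl for 2 h at room temperature, and OD was read at 600 nm.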

[9] = target: T1, Transient receptor potential cation channel subfamily V member 4; test: Agonist activity at recombinant human TRPV4 expressed in HEK293 cells assessed as increase in intracellular calcium level at 10 uM after 30 mins by Fura-2 AM/Pluronic F-127 probe based fluorescence assay relative to control; type: cell-based; procedure, shortened: as §2
HL-60 = test: Cytotoxicity against human HL60 cells assessed as reduction in cell viability; type: cell-based
Procedure, shortened: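 HL-60 cell viability measured with an ATP-based assay.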

[10] = Genotoxicity in Salmonella typhimurium by Ames test; type: toxicity; settings: salmonella enterica subsp. enterica serovar typhimurium
Homo sapiens [11] = species: Homo sapiens; test: Induction of chondrogenesis in normal human articular chondrocytes at 62.5 nM preincubated for 30 mins followed by medium replacement and measured after 3 days by Alcian blue-staining based assay; type: functional, cell-based; procedure, shortened: as §3
Rattus norvegicus [12] = test: Anti-osteoarthritis activity in Sprague-Dawley rat model of medial meniscal tear-induced osteoarthritis assessed as reduction in erosion of tibial plateau cartilage at 5 to 10 uM administered intra-articularly into operated knee twice per week for 3 consecutive weeks and measured at week 4; type: functional, organism-based
Procedure, shortened: (§4)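 Male Sprague-Dawley rats, 8 weeks old. Medial meniscus cut through to mimic a complete tear. One week after surgery, rats were grouped by body weight: sham, MT vehicle, 5 μM, 10 μM. 50 µL saline or drug was injected intra-articularly into the operated knee twice weekly for 3 weeks, and knees were harvested at week 4. Sections of 5 μm were stained with safranin-O/Fast Green, and damaged width on the medial tibial plateau was measured by micrometer. Analysis by Dunnett's test; n = 5–15 per group.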

Rattus norvegicus [13] = test: Induction of SOX9 mRNA expression in Sprague-Dawley rat model of medial meniscal tear-induced osteoarthritis at 5 to 10 uM administered intra-articularly into operated knee twice per week for 3 consecutive weeks measured after 21 days by RT-qPCR analysis; type: functional, organism-based
Rattus norvegicus [14] = test: Induction of aggrecan mRNA expression in Sprague-Dawley rat model of medial meniscal tear-induced osteoarthritis at 5 to 10 uM administered intra-articularly into operated knee twice per week for 3 consecutive weeks measured after 21 days by RT-qPCR analysis; type: functional, organism-based
Rattus norvegicus [15] = test: Bone anabolic effect in Sprague-Dawley rat model of medial meniscal tear-induced osteoarthritis assessed as induction of new extracellular matrix generation at 10 uM administered intra-articularly into operated knee twice per week for 3 consecutive weeks and measured at week 4 by safranin-O/Fast Green staining-based microscopic analysis; type: functional, organism-based
Rattus norvegicus [16] = test: Anti-osteoarthritis activity in Sprague-Dawley rat model of medial meniscal tear-induced osteoarthritis assessed as decrease in length of damage area at 5 to 10 uM administered intra-articularly into operated knee twice per week for 3 consecutive weeks and measured at week 4; type: functional, organism-based; procedure, shortened: as §4
[17] = Toxicity in Sprague-Dawley rat model of medial meniscal tear-induced osteoarthritis assessed as effect on body weight at 5 to 10 uM administered intra-articularly into operated knee twice per week for 3 consecutive weeks and measured at week 4; settings: in vivo, other
Procedure, shortened: (§5)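 Eight-week-old male SD rats, housed singly, had the medial meniscus cut. One week later they were grouped by body weight. The operated knee received 50 µL saline or 0, 5 or 10 µM solution intra-articularly twice weekly for 3 weeks, starting 1 week post-surgery. Deaths and systemic signs were checked by gross visual inspection, and final body weights were recorded. Rats were euthanized at week 4.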

[18] = Toxicity in Sprague-Dawley rat model of medial meniscal tear-induced osteoarthritis assessed as death at 5 to 10 uM administered intra-articularly into operated knee twice per week for 3 consecutive weeks and measured at week 4; settings: in vivo, other; procedure, shortened: as §5
[19] = Drug level in rat synovial fluid lavage dosed directly in to knee joints and measured after 30 mins by LC-MS method; type: ADME, organism-based; settings: in vivo, other, 0.5 h
Procedure, shortened: (§6)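 Normal rats received an intra-articular knee injection. After euthanasia the joint was washed with saline and the synovial fluid lavage collected. Compound was quantified by LC-MS/MS and converted to joint concentration using the ratio of total protein in the lavage. Quantitation limits were 0.3–1 nmol/L.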

[20] = Drug level in rat synovial fluid lavage dosed directly in to knee joints and measured within 30 mins by LC-MS method; type: ADME, organism-based; settings: in vivo, other, 0.5 h; procedure, shortened: as §6
[21] = Systemic toxicity in Sprague-Dawley rat model of medial meniscal tear-induced osteoarthritis at 5 to 10 uM administered intra-articularly into operated knee twice per week for 3 consecutive weeks and measured at week 4; settings: in vivo, other; procedure, shortened: as §5

Structure (SMILES)	Activity [1]	EC50 [2]	ECmax [3]	other results
CCOC(=O)c1ccc(-n2c(N3CCC(N(C)C)C3)nc3c(F)cccc3c2=O)cc1 (stereo not drawn)	2.2%	–	–	–
CN1CCN(c2nc3cc(F)ccc3c(=O)n2-c2ccc(C(F)(F)F)cc2)CC1(C)C	5%	> 30 µM	10000 nM	–
COc1ccc(-n2c(N3CCN(C)CC3)nc3cc(F)ccc3c2=O)cc1	42.2%	4.7 µM	5000 nM	–
CCOC(=O)c1ccc(-n2c(N3CCN(C)CC3)nc3c(F)cccc3c2=O)cc1	–	0.92 µM	625 nM	–
CN1CCN(c2nc3cc(F)ccc3c(=O)n2-c2ccc(C(F)(F)F)cc2)CC12CC2	1.2%	–	–	–
CN1CCN(c2nc3c(F)cccc3c(=O)n2-c2ccc(Cc3ccccc3)cc2)CC1	–	0.67 µM	312 nM	solubility [4]: 553 µg/mL (≈ 1290 µM); Activity [5]: 1.5%
CCOC(=O)c1ccc(-n2c(N3CCN(C(C)C)CC3)nc3c(F)cccc3c2=O)cc1	1.9%	–	–	–
CC(C)C[C@H](NC(=O)c1cc2ccccc2s1)C(=O)NCCCN(C)S(=O)(=O)c1ccc(Cl)cc1Cl	–	0.74 µM	312 nM	solubility [4]: 3.6 µg/mL (≈ 6.31 µM); Activity (Homo sapiens [6]): Active; Activity (Homo sapiens [7]): inactive
COc1ccc(-n2c(N3CCNCC3)nc3cc(F)ccc3c2=O)cc1	1.8%	–	–	–
Cc1cccc(-n2c(N3CCN(C)CC3)nc3c(Cl)cccc3c2=O)c1	1.5%	–	–	–
CN1CCN(c2nc3c(F)cccc3c(=O)n2-c2ccc(Oc3ccccc3)cc2)CC1	–	0.125 µM	39 nM	solubility [4]: 745 µg/mL (≈ 1730 µM); Activity [5]: 0.6%
CN1CCN(c2nc3c(F)cccc3c(=O)n2-c2ccc(OC(F)(F)F)cc2)CC1	–	0.28 µM	625 nM	solubility [4]: 951 µg/mL (≈ 2250 µM); Activity [5]: 2.2%
CCOC(=O)c1ccc(-n2c(N(C)C3CCN(C)C3)nc3c(F)cccc3c2=O)cc1 (stereo not drawn)	0.3%	–	–	–
COc1ccc(-n2c(N(C)CCN(C)C)nc3cc(F)ccc3c2=O)cc1	0%	–	–	–
CN1CCN(c2nc3cc(F)ccc3c(=O)n2-c2ccc(C(F)(F)F)cc2)CC1=O	1.8%	–	–	–
CCOC(=O)c1ccc(-n2c(N3CCN(C)CC3)nc3c(Br)cccc3c2=O)cc1	7.8%	–	–	–
COc1cccc2c(=O)n(-c3ccc(C)cc3)c(N3CCN(C)CC3)nc12	1.3%	–	–	–
CC(C)C[C@H]1CN(c2nc3cc(F)ccc3c(=O)n2-c2ccc(C(F)(F)F)cc2)CCN1C	0.9%	–	–	–

Structure (SMILES)	Activity [1]	EC50 [2]	ECmax [3]	other results
CC(C)c1ccc(-n2c(N3CCN(C)CC3)nc3c(F)cccc3c2=O)cc1	–	0.91 µM	2500 nM	–
CN1CCN(c2nc3c(F)cccc3c(=O)n2-c2ccc(SC(F)(F)F)cc2)CC1	–	0.2 µM	156 nM	solubility [4]: 952 µg/mL (≈ 2170 µM); Activity (Homo sapiens [8]): Active; Activity [5]: 3.1%
CN1CCN(c2nc3c(Cl)cccc3c(=O)n2-c2ccc(Cl)cc2)CC1	19.9%	–	–	ECmax [9]: 19%
CN1CCN(c2nc3cc(F)ccc3c(=O)n2-c2ccc(OC(F)(F)F)cc2)CC1	–	0.663 µM	625 nM	Activity [5]: 6.2%
CN1CCN(c2nc3c(F)cccc3c(=O)n2-c2ccc(Oc3ccc(F)cc3)cc2)CC1 [listing 1 of 2 here]	–	0.06 µM	–	Activity (HL-60): Non-Toxic; solubility [4]: 743 µg/mL (≈ 1660 µM); Activity [10]: Non-Toxic
CN1CCN(c2nc3ccc(F)cc3c(=O)n2-c2ccc(OC(F)(F)F)cc2)CC1	–	2.06 µM	2500 nM	Activity [5]: 5%
CCN1CCN(c2nc3cc(F)ccc3c(=O)n2-c2ccc(OC)cc2)CC1	41%	12.2 µM	–	–
COc1ccc(-n2c(N3CCN(C)CC3)nc3ccccc3c2=O)cc1	13.2%	–	–	–
CN1CCN(c2nc3c(F)cccc3c(=O)n2-c2ccc(Oc3ccc(F)cc3)cc2)CC1 [listing 2 of 2 here]	–	–	20 nM	Activity (Homo sapiens [11]): Active; Activity (Rattus norvegicus [12]): Dose-dependent effect; Activity (Rattus norvegicus [13]): Dose-dependent effect; Activity (Rattus norvegicus [14]): Dose-dependent effect; Activity (Rattus norvegicus [15]): Active; Activity (Homo sapiens [8]): Active; Activity [5]: 0.6%; Activity (Rattus norvegicus [16]): Dose-dependent effect
CN1CCN(c2nc3cccc(F)c3c(=O)n2-c2ccc(OC(F)(F)F)cc2)CC1	–	1.18 µM	1250 nM	Activity [5]: 3.7%
CC(C)[C@H]1CN(c2nc3cc(F)ccc3c(=O)n2-c2ccc(C(F)(F)F)cc2)CCN1C	–	> 30 µM	5000 nM	–
CCOC(=O)c1ccc(-n2c(N3CCN(C)CC3)nc3c(Cl)cccc3c2=O)cc1	29.4%	–	–	–
CN1CCN(c2nc3c(F)cccc3c(=O)n2-c2ccc(Oc3ccc(F)cc3)cc2)CC1.Cl	–	–	–	Activity [17]: Non-Toxic; Activity [18]: Non-Toxic; Drug uptake [19]: Not Active; Drug uptake [20]: Active; Activity [21]: Non-Toxic
Cc1ccc(-n2c(N3CCN(C)CC3)nc3c(Cl)cccc3c2=O)cc1	9%	–	–	–
Cc1ccccc1-n1c(N2CCN(C)CC2)nc2c(Cl)cccc2c1=O	0.4%	–	–	–
CN1CCN(c2nc3c(F)cccc3c(=O)n2-c2ccc(C(F)(F)F)cc2)CC1	–	1.44 µM	2500 nM	–
CC(C)C[C@H](NC(=O)c1cc2ccccc2s1)C(=O)N1CCN(C(=O)[C@H](CO)NS(=O)(=O)c2ccc(Cl)cc2Cl)CC1	–	0.049 µM	–	–
